# Apaf1 inhib – blocks human Apaf-1 apoptosome activity. O14727. reconstituted apoptosome caspase-3 activity, DEVD-Rh110 fluorescence. inhibition, % at 20 µM. actives 0.71% (n = 330,000). AID 489030; active = inhibition of at least 40% at 20 µM;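 note: plate controls were DMSO wells for no effect and DEVD-CHO caspase inhibitor wells for full effect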
# Target sequence (O14727 whole entry, looked up): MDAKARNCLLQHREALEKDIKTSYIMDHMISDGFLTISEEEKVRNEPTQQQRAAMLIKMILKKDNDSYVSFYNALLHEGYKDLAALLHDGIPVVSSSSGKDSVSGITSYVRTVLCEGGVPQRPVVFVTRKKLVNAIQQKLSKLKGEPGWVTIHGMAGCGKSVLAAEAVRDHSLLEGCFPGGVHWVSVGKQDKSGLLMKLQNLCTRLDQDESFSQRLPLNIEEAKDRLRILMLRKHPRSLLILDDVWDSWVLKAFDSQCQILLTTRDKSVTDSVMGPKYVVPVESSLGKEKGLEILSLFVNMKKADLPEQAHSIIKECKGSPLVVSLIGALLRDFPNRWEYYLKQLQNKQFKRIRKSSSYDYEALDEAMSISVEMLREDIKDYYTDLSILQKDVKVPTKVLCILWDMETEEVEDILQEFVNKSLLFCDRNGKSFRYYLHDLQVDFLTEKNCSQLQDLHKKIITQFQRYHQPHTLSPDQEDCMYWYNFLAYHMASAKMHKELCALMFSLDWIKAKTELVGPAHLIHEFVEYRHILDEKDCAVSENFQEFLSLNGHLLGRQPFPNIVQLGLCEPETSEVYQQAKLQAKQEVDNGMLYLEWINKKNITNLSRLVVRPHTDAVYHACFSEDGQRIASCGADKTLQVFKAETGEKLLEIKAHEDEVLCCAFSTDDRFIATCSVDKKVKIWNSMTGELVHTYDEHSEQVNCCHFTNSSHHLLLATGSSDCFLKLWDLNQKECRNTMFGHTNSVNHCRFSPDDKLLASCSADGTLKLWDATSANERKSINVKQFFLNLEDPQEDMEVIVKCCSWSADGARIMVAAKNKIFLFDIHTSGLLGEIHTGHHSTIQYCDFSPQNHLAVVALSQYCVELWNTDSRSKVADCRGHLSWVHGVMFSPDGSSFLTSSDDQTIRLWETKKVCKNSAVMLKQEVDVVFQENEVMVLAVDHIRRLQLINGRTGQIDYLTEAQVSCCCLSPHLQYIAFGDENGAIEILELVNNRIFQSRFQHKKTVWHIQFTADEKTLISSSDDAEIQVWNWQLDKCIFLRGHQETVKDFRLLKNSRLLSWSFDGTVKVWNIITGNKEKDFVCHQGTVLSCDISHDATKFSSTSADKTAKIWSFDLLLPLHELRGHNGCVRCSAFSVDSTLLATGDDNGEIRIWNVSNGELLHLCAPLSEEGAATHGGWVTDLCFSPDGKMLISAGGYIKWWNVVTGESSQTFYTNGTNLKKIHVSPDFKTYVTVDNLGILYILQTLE
#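 Material: biochemical Apaf-1 apoptosome reconstitution. Medium: Hepes buffer, pH 7.5. Also added: cytochrome c activation, bis-DEVD rhodamine 110 substrate. Timing: 30 min compound preincubation, 50 min activation, room temperature. Measured by: rhodamine 110 fluorescence at Ex 480/Em 540 nm.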
# ZTA counter – blocks Epstein-Barr virus ZTA, an EBNA-1 counter-screen. P03206. actives 0.15% (n = 320,000). ZTA-DNA binding, fluorescence polarization. inhibition, % at 11 µM. AID 2234; in the data active = inhibition above about 33%
# PfGluPho inh – PfG6PD (Plasmodium falciparum) enzyme inhibition. inhibition, % at 20 µM. actives 0.78% (n = 350,000). PfGluPho enzyme, NADPH resazurin-diaphorase fluorescence. AID 504690;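 active = inhibition reaching at least a set limit at 20 µM in the primary screen, cut at about 59% in these data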;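 note: 0% = DMSO wells with substrate and 100% = DMSO wells lacking glucose-6-phosphate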
# EBNA-1 inh – blocks EBNA-1 binding to DNA; EBNA-1 DNA binding, fluorescence polarization; inhibition, % at 14.8 µM; actives 0.34% (n = 300,000); AID 1950; in the data active = inhibition above about 28%
# UBC13 polyUb – blocks human UBC13 polyubiquitin chain formation | P61088 | TR-FRET | inhibition, % at 20 µM | actives 0.47% (n = 330,000); in the data active = inhibition above about 45%, passing the limit was not always enough
# PfM18AAP inh – blocks P. falciparum M18 aspartyl aminopeptidase; AID 1822; inhibition, % at 7.35 µM; actives 1.2% (n = 290,000); recombinant PfM18AAP, H-Glu-NHMec fluorogenic cleavage;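 active = inhibition above the campaign mean inhibition over all tested compounds plus 3 SD, cut at about 28% in these data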;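 note: 0% = plate median of test compound wells and 100% = 2 mM ZnCl2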
# Apaf-1 inh conf – Apaf-1 inhibition, single-dose confirmed. shares compounds with Apaf1 inhib. reconstituted apoptosome, caspase-3 DEVD-Rh110 fluorescence. inhibition, % at 20 µM. actives 25% (n = 1,800). AID 504614;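 active = mean inhibition of at least 40% at 20 µM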;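 note: plate controls were DMSO wells for no effect and DEVD-CHO caspase inhibitor control wells for full effect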
# Rh110 interf inh – Rh110 signal interference in Apaf-1 inhibitor counter-screen | AID 504615 | Rh110 fluorescence interference, quenched caspase reaction | activation (fluorescence interference), % at 20 µM | 1,800 tested, under 10 active | shares compounds with Apaf1 inhib;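 active = signal rise of 40% or more at 20 µM, treated as a fluorescence artifact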
# Fluor interf inh – shows fluorescence interference in the Apaf-1 inhibitor assay format; shares compounds with Apaf1 inhib; 460 tested, under 10 active; IC50, µM; fluorescence interference counterscreen, Apaf-1 assay format; call rule not given here
# Numbers without * were called inactive; ? = inconclusive; / = not tested or not shown; ! = not active in a repeat. The list is not random: actives were taken first. Their share in the collection is about 2.9%.
SMILES,Apaf1 inhib,ZTA counter,PfGluPho inh,EBNA-1 inh,UBC13 polyUb,PfM18AAP inh,Apaf-1 inh conf,Rh110 interf inh,others
O=c1[nH]c(Nc2ccccc2)cc2ccccc12,96*,32,5,-13,-43,9,94*,-1,Fluor interf inh=>100
CCOc1ccc2oc(C(=O)OCC(=O)NC3CCCC3)c(C)c2c1,-2,-13,8,/,13,/,/,/,
CC(C)[C@H](NS(=O)(=O)c1ccccc1)C(=O)OCC(=O)NC(=O)NC1CCCCC1,5,/,1,/,14,/,/,/,
CN1CCc2c(C#N)c(N3CCCCC3)nc(NCc3ccccc3)c2C1,52*,-4,3,2,20,9,21,11,
CCC(=O)Nc1cccc(-c2nc3ccc(C)cc3o2)c1,2,-20,22,-8,2,3,/,/,
CCOC(=O)c1nc2sc(C)c(C)c2c(=O)[nH]1,-13,2,22,2,10,1,/,/,
CCCN(CC(=O)Nc1ccccc1C)C(=O)C1CCN(c2ncnc3sc(C)c(C)c23)CC1,49*,0,-10,-7,16,/,29,2,
COc1ccc(C(=O)c2nccc3cc(OC)c(OC)cc23)cc1OC,84*,-31,50,/,-86,/,44*,-4,Fluor interf inh=>100
Cc1cc(=S)nc(-c2ccccn2)[nH]1,-16,1,12,10,-3,-13,/,/,
Cc1[nH]c2ccccc2c1C(C[N+](=O)[O-])c1cccc(O)c1 (stereo unspecified),-6,-7,1,6,2,4,/,/,
CC(NS(=O)(=O)c1ccc(OCC(=O)Nc2cccc([N+](=O)[O-])c2)cc1)c1ccccc1 (stereo unspecified),/,-3,4,5,/,-12,/,/,
CCN1CCN(S(=O)(=O)c2ccc(Cl)c(C(=O)N(C)Cc3cccc(Cl)c3Cl)c2)CC1,43*,-6,3,8,2,/,30,-1,
O=C(NC1CC2CCCC(C1)N2S(=O)(=O)c1ccccc1)c1ccco1 (stereo unspecified),42*,-1,-7,-12,-4,-3,2,5,
Cc1ccc(Sc2cnccc2C#N)cc1,4,-1,3,5,?,-4,/,/,
Nc1c(NC=O)c(=O)n(Cc2ccccc2)c(=O)n1Cc1ccccc1,-15,4,7,2,1,/,/,/,
Cc1ccc(C2=NN(CCC(=O)NCCCN3CCOCC3)C(=O)CC2)cc1,0,-3,-21,-5,-1,-2,/,/,
CC(=O)N(/N=C1\Sc2ccccc2C1=O)c1ccccc1C,90*,5,34,-6,-40,1,85*,11,Fluor interf inh=>100
CC(C)(C)c1ccc(OCCOc2ccc(C(C)(C)C)cc2NC=O)c(NC=O)c1,41*,-16,30,3,-4,0,35,6,
O=C(/C=C/c1ccc(-c2ccccc2[N+](=O)[O-])o1)c1ccco1,43*,3,13,-9,-32,19,19,-2,
c1ccc2c(c1)CCN(C1=Nc3cccc4cccc1c34)C2,43*,/,38,/,-33,1,10,5,
COc1ccccc1N1C(=O)N(C(C)=O)C2C1Nc1ccccc1N2C (stereo unspecified),83*,-6,35,-3,-38,8,25,11,
Cc1ccccc1-n1ccnc1SCC(=O)NCC1CCCO1 (stereo unspecified),20,-11,9,-3,-5,-6,/,/,
Cc1cc2oc(=O)sc2cc1NS(=O)(=O)c1cccc2cccnc12,-7,4,-12,-2,4,26,/,/,
O=C(N/N=C/C=C/c1ccco1)/C(=C/c1ccccc1)NC(=O)c1ccccc1,9,6,36,11,8,12,/,/,
CC1CCCC(NC(=O)C2N(CCCN3CCCC3)C(=O)C3C(C(=O)Nc4ccc(Cl)cc4)C4C=CC32O4)C1C (stereo unspecified),9,-5,5,-5,3,0,/,/,
SMILES,Apaf1 inhib,ZTA counter,PfGluPho inh,EBNA-1 inh,UBC13 polyUb,PfM18AAP inh,Apaf-1 inh conf,Rh110 interf inh,others
CCCCn1c(SC(C)C(=O)c2ccc(OC)cc2)nc2cc(S(N)(=O)=O)ccc21 (stereo unspecified),11,1,55,6,2,-3,/,/,
CCOc1ccc(NS(=O)(=O)c2ccc(C(=O)N(CC)CC(=O)NCc3cccs3)cc2)cc1,61*,3,1,10,38,2,29,-3,
CN1CC(=O)N(CC(=O)NCCc2ccc(F)cc2)c2ccccc2C1=O,-9,8,0,4,2,-12,/,/,
COc1ccc(Cn2nc(-c3ccccc3)c(N3CCCCC3)cc2=O)cc1,46*,9,-15,8,-4,1,17,10,
CCCCc1c(C)c(C#N)c2[nH]c3ccccc3n2c1=O,45*,2,-33,-4,-9,13,50*,7,Fluor interf inh=>100
C=CC[C@@H](Cc1ccc(F)cc1)C(=O)OC[C@@H]1CCCN1C(=O)[C@@H](CC=C)CC(=O)N[C@@H](CO)Cc1ccccc1,40*,/,3,/,3,/,18,11,
COc1cc(OC)c(C2C(C#N)=C(N)Oc3cc(C)n(CCCN4CCOCC4)c(=O)c32)cc1OC (stereo unspecified),0,15,-5,12,5,11,/,/,
[O-]/[N+](=C\c1ccccc1)c1ccccc1,-10,-5,41,/,-11,/,/,/,
O=C(C[n+]1cccc(C(=O)N/N=C/c2ccc(Br)cc2)c1)c1ccccc1,50*,-21,3,/,-2,/,15,1,
COc1ccc(CCN2CC(C(=O)NCCCc3ccncc3)CCC2=O)cc1 (stereo unspecified),/,/,-13,/,/,/,/,/,
Cc1cccnc1NC(=O)CNC(=O)c1ccccc1,-11,-1,6,/,2,/,/,/,
Cc1ccc(C(=O)COC(=O)COc2ccccc2C)cc1,20,-4,-1,-2,-1,0,/,/,
CCOC(=O)N1CCN(c2cc(NCCC(=O)O)c3c4c(onc24)-c2ccccc2C3=O)CC1,75*,177*,38,118*,-207,6,54*,-8,Fluor interf inh=6.3*
C[C@H](CO)N1C[C@H](C)[C@@H](CN(C)C(=O)CCC(F)(F)F)OCc2cnnn2CCCC1=O,/,/,-10,/,/,/,/,/,
C/C=C(\C)C(=O)OC1[C@H](OC(C)=O)C2(CO)C(CC1(C)C)C1=CCC3C4(C)CCC(O[C@@H]5O[C@H](C(=O)O)[C@@H](O[C@@H]6O[C@H](CO)[C@@H](O)[C@H](O)[C@H]6O)[C@H](O)[C@H]5O[C@H]5O[C@H](CO)[C@@H](O)[C@H](O)[C@H]5O)[C@](C)(CO)C4CCC3(C)[C@]1(C)C[C@H]2O (stereo partly specified),/,/,-6,/,/,/,/,/,
N#Cc1c(NCCCO)nc(NCc2ccccc2)c2c1CCN(Cc1ccccc1)C2,69*,-5,24,-10,-37,2,21,2,
COc1cccc(-c2sc3ccc(OC)cc3c2-c2ccc(OCCN3CCCC3)cc2)c1,70*,/,9,/,/,/,20,6,
Cc1ccc(S(=O)(=O)N2CCCCC2)cc1C(=O)NCCc1ccccc1,-7,-5,2,8,3,-2,/,/,
CON(C)C(=O)C[C@@H]1C[C@H](OC(=O)c2ccc([N+](=O)[O-])cc2)CN1C(=O)OC(C)(C)C,9,/,-8,/,0,/,/,/,

# Screening data from PubChem BioAssay.
